The whole screen tested about 330,000 compounds, of which about 220 (0.067%) were called active.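 The calls were made as follows: active = response, share of CD8 T cells binding vesicles, and their 90th percentile fluorescence all below set limits (cut at about 80% in these data, passing the limit was not always enough); inactive = the rest, inconclusive results apart.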 The entries come from a sample that favours actives as a whole. Non-standard residues stand in square brackets, D forms with d. Residues, ends and D or L forms follow the SMILES beside them. ξ: configuration not given here. ξV = CC(C)C(N)C(=O)O
Assay: modulators of CD8 T cell-vesicle binding, primary screen, mouse 2C CD8+ T cells, flow cytometry (AID 2052);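 as to double positive events: binding gate set so that unloaded-vesicle control wells show 10% double positive cells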;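 as to response (vesicle binding): values below 100% mean blocked vesicle binding to the CD8+ T cells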
Conditions: 2C CD8+ T cell-vesicle binding, at 7 µM, stronger effect = lower value; double positive events: measured here: CD8+ vesicle-bound cell fraction
Method in brief: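 Benchmarks: naked versus QL9-loaded vesicles / Assay system: purified 2C TCR transgenic mouse naive CD8+ T cells / Technique: high-throughput flow cytometry with anti-B7-1 and anti-CD8 staining / Timing: Cell–vesicle co-incubation 1.5 h at 37 °C, staining 20 min on ice / Read-out: percent CD8+ FL2 mean versus row control / Probe or stimulus: QL9-loaded Drosophila micro-vesicles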
In the case of `Cc1cc(C)n2nc(C(=O)OCC(=O)N(C)CC(=O)Nc3ccc(F)cc3)nc2n1`, the double positive events was 43% and the response (vesicle binding) was 342% (inactive).
With `Cc1ccc(Cl)c(OCC(=O)N(C)CC(=O)Nc2ccc(N3CCOCC3)cc2)c1` the double positive events was 61.8% and the response (vesicle binding) was 424% (inactive).
With `CC(Oc1ccccc1)C(=O)Nc1c2c(nn1-c1ccccc1)CS(=O)C2` (stereo unspecified) the double positive events was 7.9% and the response (vesicle binding) was 237% (inactive).
For `COc1ccc(/C=C(/NC(=O)c2ccccc2)C(=O)Nc2cccc(C(=O)O)c2)cc1`, the double positive events was 39.2% and the response (vesicle binding) was 259% (inactive).
For `COC(=O)c1ccc(C2NC(=O)NC(C)=C2C(=O)N(C)C)cc1` (stereo unspecified), the double positive events was 31.3% and the response (vesicle binding) was 393% (inactive).
With `Cc1c(Cl)cccc1NC(=S)NCC(O)c1ccccc1` (stereo unspecified) the double positive events was 56.7% and the response (vesicle binding) was 132% (inactive).
For `CN(CC(=O)NCCc1ccc(S(N)(=O)=O)cc1)CC(=O)Nc1ccc(Cl)cc1`, the double positive events was 39.4% and the response (vesicle binding) was 1090% (inactive).
With `C[C@H](OC(=O)n1ccnc1)[C@@H]1O[C@@]2(C)CCC[C@@H]1O2` the double positive events was 24.9% and the response (vesicle binding) was 376% (inactive).
In the case of `OC(CNCc1ccc(Cl)c(Cl)c1)c1ccccc1` (stereo unspecified), the double positive events was 58.3% and the response (vesicle binding) was 66.1% (inactive).
For `Cc1nn(CCOc2ccc(Br)cc2)c(C)c1[N+](=O)[O-]`, the double positive events was 61.8% and the response (vesicle binding) was 447% (inactive).
For `COc1ccc(OC)c(C(c2nnnn2C(C)(C)C)N2CCc3ccccc3C2)c1` (stereo unspecified), the double positive events was 55.6% and the response (vesicle binding) was 342% (inactive).
With `CN(C)C(CNC(=O)c1ccc(OCc2cn3ccccc3n2)cc1)c1ccco1` (stereo unspecified) the double positive events was 23.9% and the response (vesicle binding) was 416% (inactive).
With `Brc1c(CSc2nncc3ccccc23)nc2ccccn12` the double positive events was 26.2% and the response (vesicle binding) was 103% (inactive).
With `CCn1cc(C(=O)N2CC=C(c3ccccc3)CC2)c(=O)c2ccc(C)nc21` the double positive events was 1.9% and the response (vesicle binding) was 79.1% (inactive).
In the case of `Cc1cc(C)c(NC(=O)CSc2nc3ccncc3[nH]2)c(C)c1`, the double positive events was 24.7% and the response (vesicle binding) was 968% (inactive).
For `CN(C)N=Nc1ccc2nc[nH]c2c1`, the double positive events was 13.7% and the response (vesicle binding) was 692% (inactive).
With `Cc1sc2ncnc(SCC(=O)Nc3ccc(CN4CCCC4)cc3)c2c1C` the double positive events was 35.3% and the response (vesicle binding) was 104% (inactive).
With `COc1cc(N)c(Cl)cc1C(=O)OCC(=O)c1ccc2c(c1)NC(=O)CO2` the double positive events was 29.1% and the response (vesicle binding) was 484% (inactive).
With `CC(=O)NC(C(=O)NCC(N)=O)C(C)C` (stereo unspecified) (Ac-[ξV]-Gly-NH2) the double positive events was 32.4% and the response (vesicle binding) was 396% (inactive).
For `O=C(Nc1ccc(N2CCOCC2)cc1)c1ccc(-c2ccccc2[N+](=O)[O-])o1`, the double positive events was 30.7% and the response (vesicle binding) was 205% (inactive).
With `O=C(NC1CCCC1)C(c1c(F)cccc1Cl)N(C(=O)c1csnn1)C1CC1` (stereo unspecified) the double positive events was 17.4% and the response (vesicle binding) was 421% (inactive).
In the case of `CC1(C)C2CC=C(/C=N/NC(=O)C3CC3)C1C2` (stereo unspecified), the double positive events was 55.1% and the response (vesicle binding) was 548% (inactive).
For `Cc1ccc(S(=O)(=O)NCCC(=O)NC2CCN(Cc3ccccc3)CC2)cc1`, the double positive events was 42.6% and the response (vesicle binding) was 256% (inactive).
In the case of `CC(=O)c1cccc(NC(=O)CN2C(=O)c3cccnc3Oc3ccc(Cl)cc32)c1`, the double positive events was 54.8% and the response (vesicle binding) was 668% (inactive).
In the case of `CS(=O)(=O)c1ccc(C(=O)NNC(=O)c2cccs2)cc1`, the double positive events was 52.2% and the response (vesicle binding) was 322% (inactive).
With `Cc1ccc(-c2nnc(C)c(N3CC(C)OC(C)C3)n2)cc1` (stereo unspecified) the double positive events was 50.8% and the response (vesicle binding) was 123% (inactive).
For `CCc1ccccc1NC(=O)[C@@H]1CCC(=O)N1C1OC(=O)c2c1ccc(OC)c2OC` (stereo partly specified), the double positive events was 15.9% and the response (vesicle binding) was 194% (inactive).
For `Cc1noc(C)c1CSc1nnc2ccc3ccccc3n12`, the double positive events was 43.2% and the response (vesicle binding) was 196% (inactive).
With `Cc1nc([N+](=O)[O-])c(NCCCO)n1Cc1ccccc1` the double positive events was 19.6% and the response (vesicle binding) was 72.9% (inactive).
In the case of `CN(C)S(=O)(=O)c1cccc(NC(=O)COc2ccc3ccccc3c2)c1`, the double positive events was 30.4% and the response (vesicle binding) was 566% (inactive).
With `O=C(CSc1ccc(-c2ccccn2)nn1)Nc1ccccc1` the double positive events was 12.5% and the response (vesicle binding) was 157% (inactive).
With `O=C(c1ccco1)N1CCN(CCOc2ccccc2)CC1` the double positive events was 23.1% and the response (vesicle binding) was 301% (inactive).
For `O=C(c1ccco1)N1CCN(C(=O)C2c3ccccc3Oc3ccccc32)CC1`, the double positive events was 0% and the response (vesicle binding) was 0% (active).
With `O=C(NN1C(=O)C2C3C=CC(C3)C2C1=O)c1ccco1` (stereo unspecified) the double positive events was 43% and the response (vesicle binding) was 570% (inactive).
For `CC(/C=C/C1(O)C(C)CC(=O)CC1(C)C)OC1OC(CO)C(O)C(O)C1O` (stereo unspecified), the double positive events was 38.7% and the response (vesicle binding) was 185% (inactive).
With `O=C(Nc1ccc(CSc2ccccc2)cc1)c1ccc(CN2CCOCC2)cc1` the double positive events was 48.3% and the response (vesicle binding) was 264% (inactive).
With `CC(NC(=S)Nc1ccccc1)C1COc2ccccc2O1` (stereo unspecified) the double positive events was 63% and the response (vesicle binding) was 843% (inactive).
With `COc1ccc(C2c3[nH]c4ccccc4c3C[C@H]3C(=O)N(CC(C)C)CC(=O)N23)c(OC)c1` (stereo partly specified) the double positive events was 23.9% and the response (vesicle binding) was 1350% (inactive).
In the case of `Cc1ccc(OCC(=O)Nc2ccc(C(=O)O)cc2NC(=O)COc2ccc(C)c(C)c2)cc1C`, the double positive events was 35.6% and the response (vesicle binding) was 196% (inactive).
In the case of `CC1CCc2sc(C(=O)NCC(c3ccco3)N3CCCCC3)cc2C1` (stereo unspecified), the double positive events was 29.9% and the response (vesicle binding) was 209% (inactive).
For `Cc1oc2c(F)c(F)c(F)c(F)c2c1S(=O)(=O)Nc1cccc(C(F)(F)F)c1`, the double positive events was 13.2% and the response (vesicle binding) was 170% (inactive).
In the case of `COCCn1nnnc1C(c1cc2ccc(OC)cc2[nH]c1=O)N1CCc2ccccc2C1` (stereo unspecified), the double positive events was 16.7% and the response (vesicle binding) was 0% (active).
In the case of `COc1ccc(N2CC(C)Cn3c2nc2c3c(=O)n(Cc3ccccc3F)c(=O)n2C)c(OC)c1` (stereo unspecified), the double positive events was 27.6% and the response (vesicle binding) was 423% (inactive).
